Calls of active or inactive are those of the source. The rule behind the calls is not given here.
How the values were obtained:
[1] = system: Plasmodium falciparum; assay: Antiplasmodial activity against asexual intraerythrocytic ring stage of chloroquine-resistant Plasmodium falciparum W2 infected in human O+ erythrocytes assessed as inhibition of parasitic proliferation after 96 hrs by SYBR Green-1 based fluorescence assay; assay type: functional, organism-based; conditions: W2, 96 h
[2] = system: HepG2; assay: (§1) Cytotoxicity against human HepG2 cells assessed as inhibition of cell growth after 48 hrs by LDH assay; assay type: cell-based; conditions: hepg2, 48 h
[3] = system: Plasmodium falciparum; assay: Antiplasmodial activity against asexual intraerythrocytic ring stage of antifolate-resistant Plasmodium falciparum HB3 infected in human O+ erythrocytes assessed as inhibition of parasitic proliferation after 96 hrs by SYBR Green-1 based fluorescence assay; assay type: functional, organism-based; conditions: HB3, 96 h
[4] = Selectivity index, ratio of GI50 for human HepG2 cells to IC50 for asexual intraerythrocytic ring stage of chloroquine-sensitive Plasmodium falciparum 3D7 infected in human O+ erythrocytes; assay type: functional
[5] = system: Plasmodium falciparum; assay: Resistance index, ratio of IC50 for asexual intraerythrocytic ring stage of chloroquine-resistant Plasmodium falciparum W2 infected in human O+ erythrocytes to IC50 for asexual intraerythrocytic ring stage of chloroquine-sensitive Plasmodium falciparum 3D7 infected in human O+ erythrocytes; assay type: functional
[6] = system: Plasmodium falciparum; assay: Antiplasmodial activity against asexual intraerythrocytic ring stage of chloroquine-sensitive Plasmodium falciparum 3D7 infected in human O+ erythrocytes assessed as inhibition of parasitic proliferation after 96 hrs by SYBR Green-1 based fluorescence assay; assay type: functional, organism-based; conditions: 3D7, 96 h
[7] = as §1; assay type: cell-based; conditions: HepG2 cells
[8] = system: Plasmodium falciparum; assay: (§2) Plasmocidal activity against intraerythrocytic chloroquine-sensitive Plasmodium falciparum 3D7 infected in human O+ erythrocytes assessed as irreversible inhibition of parasitic viability at 10XIC90 pulsed with compound for 12 hrs followed by drug wash-out measured after 36 hrs by SYBR Green 1 based flow cytometry; assay type: functional, organism-based
Outline: (§3)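 Cultures were washed once in RPMI 1640 and diluted 1:40. Proliferation followed at set times over 36 h by SYBR Green I DNA fluorescence.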

[9] = system: Plasmodium falciparum; assay: Plasmocidal activity against intraerythrocytic chloroquine-sensitive Plasmodium falciparum 3D7 infected in human O+ erythrocytes assessed as cessation of nuclear division measured as proportion of rings/trophozoites containing 1N nuclear content at IC90 after 96 hrs by SYBR Green I-based flow cytometry
[10] = Inhibition of NP-40-mediated beta-hematin formation at >400 uM after 5 hrs by pyridine-ferrichrome method; assay type: functional
Outline: (§4)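 NP-40 detergent (305.5 µM), water and DMSO mixed with compound over a concentration range. Incubated 5 h at 37 °C with hematin in 1 M acetate buffer, pH 4.8, with occasional shaking. β-Hematin measured by the pyridine-ferrichrome method, absorbance at 405 nm. Three biological repeats in triplicate.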

[11] = system: Plasmodium falciparum; assay: Plasmocidal activity against intraerythrocytic early trophozoitic stage of chloroquine-sensitive Plasmodium falciparum 3D7 infected in human O+ erythrocytes assessed as cessation of nuclear division at IC90 after 24 hrs by SYBR Green I-based flow cytometry; assay type: functional, organism-based
[12] = system: Plasmodium falciparum; assay: Plasmocidal activity against intraerythrocytic chloroquine-sensitive Plasmodium falciparum 3D7 infected in human O+ erythrocytes assessed as inhibition of parasitic proliferation at IC90 after 24 to 96 hrs by flow cytometry; assay type: functional, organism-based
[13] = system: Plasmodium falciparum; assay: Plasmocidal activity against intraerythrocytic chloroquine-sensitive Plasmodium falciparum 3D7 infected in human O+ erythrocytes assessed as cessation of nuclear division measured as proportion of schizonts containing 2N nuclear content at IC90 after 96 hrs by SYBR Green I-based flow cytometry; assay type: functional
[14] = system: Plasmodium falciparum; assay: as §2, with “IC90” for “10XIC90”; assay type: functional; outline: as §3
[15] = system: Plasmodium falciparum; assay: Plasmocidal activity against intraerythrocytic early trophozoitic stage of chloroquine-sensitive Plasmodium falciparum 3D7 infected in human O+ erythrocytes assessed as non-progressive pyknotic phenotype with apparently dying morphology at IC90 measured over 48 hrs single lifecycle by Giemsa staining based microscopy; assay type: functional, organism-based
[16] = system: Plasmodium falciparum; assay: Plasmocidal activity against intraerythrocytic chloroquine-sensitive Plasmodium falciparum 3D7 infected in human O+ erythrocytes assessed as cessation of nuclear division measured as proportion of schizonts containing >2N nuclear content at IC90 after 96 hrs by SYBR Green I-based flow cytometry; assay type: functional
[17] = system: HepG2; assay: Cytotoxicity against human HepG2 cells assessed as cell viability at 5000XIC50 for Plasmodium falciparum 3D7 after 48 hrs by LDH assay; assay type: cell-based; conditions: hepg2, 48 h
[18] = system: Plasmodium falciparum; assay: Antiplasmodial activity against chloroquine-resistant Plasmodium falciparum Dd2; assay type: functional, organism-based
[19] = system: Plasmodium falciparum; assay: Gametocytocidal activity against Plasmodium falciparum NF54-Mal8p1.16-GFP-Luc late (4 to 5) gametocyte assessed as inhibition of parasite viability at 5 uM after 48 hrs by luciferase reporter assay; assay type: functional, organism-based
Outline: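 NF54 luciferase reporter line; gametocytogenesis induced in glucose-free medium under hypoxia without shaking, with daily medium changes. Mature stage IV/V gametocytes were used on day 10, at 2% gametocytemia and 2% hematocrit. Compound at 5 µM for 48 h, hypoxic, 37 °C, in triplicate; three biological repeats. Read-out was luciferase in lysates with luciferin substrate.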

[20] = Inhibition of NP-40-mediated beta-hematin formation after 5 hrs by pyridine-ferrichrome method; assay type: functional
[21] = Inhibition of NP-40-mediated beta-hematin formation at 1 mM after 5 hrs by pyridine-ferrichrome method; assay type: functional; outline: as §4

| SMILES | IC50 [1] [µM] | GI50 [2] [µM] | IC50 [3] [µM] | Selectivity Index [4] | Ratio IC50 [5] | IC50 [6] [µM] | also measured |
| --- | --- | --- | --- | --- | --- | --- | --- |
| O=C(NCCCNCCCCCNCCCNC(=O)NC(c1ccccc1)c1ccccc1)NC(c1ccccc1)c1ccccc1 | 0.02 | 240 | 0.065 | 5113 | 0.43 | 0.047 | – |
| S=C(NCCCNCCCCCCNCCCNC(=S)NCc1ccccc1)NCc1ccccc1 | – | – | – | – | 1.9 | – | GI50 at 48 h [7]: > 200 µM |
| O=C(NCCCNCCCCCNCCCNC(=O)NCCC(c1ccccc1)c1ccccc1)NCCC(c1ccccc1)c1ccccc1 | 0.036 | 153 | 0.056 | 5090 | 1.2 | 0.03 | inhibition [8]: Active; Activity [9]: 88%; inhibition [10]: Active; Activity [11]: Active; inhibition [12]: Active; Activity [13]: 10%; inhibition (INH) [14]: >40%; Activity [15]: Active; Activity [16]: 2% |
| S=C(NCCCNCCCCCCNCCCNC(=S)NC(c1ccccc1)c1ccccc1)NC(c1ccccc1)c1ccccc1 | – | – | – | – | 1.2 | – | GI50 at 48 h [7]: > 200 µM |
| O=C(NCCCNCCCCCNCCCNC(=O)NCC(c1ccccc1)c1ccccc1)NCC(c1ccccc1)c1ccccc1 | 0.018 | 94.5 | 0.04 | 3375 | 0.64 | 0.028 | Activity [11]: Active; inhibition [12]: Active |
| O=C(NCCCNCCCCCCCNCCCNC(=O)NC(c1ccccc1)c1ccccc1)NC(c1ccccc1)c1ccccc1 | – | – | – | – | 1.7 | – | GI50 at 48 h [7]: > 200 µM |
| S=C(NCCCNCCCCCNCCCNC(=S)NCc1ccccc1)NCc1ccccc1 | 0.042 | – | 0.178 | >5000 | 0.17 | 0.249 | Activity [17]: 100% |
| N=C(N)NCCCNCCCCNCCCNC(=N)N | – | – | 14.2 | – | – | 80 | – |
| O=C(NCCCNCCCCCNCCCNC(=O)Nc1ccccc1)Nc1ccccc1 | 0.049 | – | 0.177 | >5000 | 0.2 | 0.246 | Activity [17]: 100% |
| S=C(NCCCNCCCCNCCCNC(=S)NCc1ccccc1)NCc1ccccc1 | – | – | – | – | – | – | GI50 at 48 h [7]: > 200 µM |
| N=C(N)NCCCNCCCNCCCNC(=N)N | – | – | 110 | – | – | 147 | – |
| C(CCCNCCCNCC1CCCCCC1)CCCNCCCNCC1CCCCCC1 | – | – | – | – | – | 0.11 | IC50 [18]: 0.12 µM |
| S=C(NCCCNCCCCCNCCCNC(=S)NC(c1ccccc1)c1ccccc1)NC(c1ccccc1)c1ccccc1 | 0.035 | 44.8 | 0.075 | 659 | 0.51 | 0.068 | inhibition [19]: Active |
| S=C(NCCCNCCCCCNCCCNC(=S)NCCC(c1ccccc1)c1ccccc1)NCCC(c1ccccc1)c1ccccc1 | 0.041 | 50.6 | 0.062 | 666 | 0.54 | 0.076 | inhibition [19]: Active |
| O=C(NCCCNCCCCCCCNCCCNC(=O)NCC(c1ccccc1)c1ccccc1)NCC(c1ccccc1)c1ccccc1 | – | – | – | – | 1.4 | – | – |
| O=C(NCCCNCCCCCCNCCCNC(=O)Nc1ccccc1)Nc1ccccc1 | – | – | – | – | 0.3 | – | – |
| S=C(NCCCNCCCCCNCCCNC(=S)NCC(c1ccccc1)c1ccccc1)NCC(c1ccccc1)c1ccccc1 | 0.047 | 52.2 | 0.056 | 1305 | 1.18 | 0.04 | IC50 [20]: 16.7 µM |
| N=C(N)NCCCNCCCCCCCNCCCNC(=N)N | – | – | 70.3 | – | – | – | – |
| O=C(NCCCNCCCCCNCCCNC(=O)NCc1ccccc1)NCc1ccccc1 | 0.171 | 1950 | 0.593 | 2456 | 0.22 | 0.793 | inhibition [21]: inactive |
| O=C(NCCCNCCCCCCCNCCCNC(=O)NCCC(c1ccccc1)c1ccccc1)NCCC(c1ccccc1)c1ccccc1 | – | – | – | – | 1.13 | – | – |

— ChEMBL document CHEMBL3596171, “Interrogating alkyl and arylalkylpolyamino (bis)urea and (bis)thiourea isosteres as potent antimalarial chemotypes against multiple lifecycle forms of Plasmodium falciparum parasites” (Bioorg Med Chem, 2015)
